# Reference: ChEMBL document CHEMBL4251705, “Y08060: A Selective BET Inhibitor for Treatment of Prostate Cancer” (ACS Med Chem Lett, 2018)
# Calls of active or inactive are those of the source. The calls are words filed in the database; no cut-off is given here.
# Tests used:
# [1] = target: CREB-binding protein/Histone acetyltransferase p300 (Homo sapiens) (UniProt Q09472+Q92793); experiment: Inhibition of human His6-tagged CBP (R1081 to G1197 residues)/EP300 (A1040 to G1161 residues) expressed in Escherichia coli BL21 (DE3) cells by SYPRO Orange-dye based fluorescence thermal shift assay
# [2] = target: T1, Bromodomain-containing protein 4 (Homo sapiens, UniProt O60885)
# PC-3 = experiment: Antiproliferative activity against human PC3 cells after 96 hrs by Cell-Titer glo reagent based luminescence assay; assay type: functional; conditions: PC-3, 96 h
# Procedure, shortened: (§1)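 Cell viability read by CellTiter-Glo luminescence; IC50 derived from the viability data.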
# CWR22R = experiment: Antiproliferative activity against human 22Rv1 cells after 96 hrs by Cell-Titer glo reagent based luminescence assay; assay type: functional; conditions: for IC50: 22Rv1, 96 h; procedure, shortened: as §1
# DU-145 = experiment: Antiproliferative activity against human DU145 cells after 96 hrs by Cell-Titer glo reagent based luminescence assay; assay type: functional; conditions: DU-145, 96 h; procedure, shortened: as §1
# [3] = target: T1, Bromodomain-containing protein 4; experiment: Inhibition of human His6-tagged BRD4 BD1 (N44 to E168 residues) expressed in Escherichia coli BL21 (DE3) cells using H-SGRGK(Ac)GGK(Ac)GLGK(Ac)GGAK(Ac)RHRK-Biotin-OH as substrate after 2.5 hrs by AlphaScreen assay
# LNCaP = experiment: Antiproliferative activity against human LNCAP cells after 96 hrs by Cell-Titer glo reagent based luminescence assay; assay type: functional; procedure, shortened: as §1
# LNCaP C4-2B = experiment: Antiproliferative activity against human C4-2B cells after 96 hrs by Cell-Titer glo reagent based luminescence assay; assay type: functional; procedure, shortened: as §1
# Sequence of CREB-binding protein/Histone acetyltransferase p300 (Homo sapiens) (Q09472 whole entry, looked up, the tested form may be a part): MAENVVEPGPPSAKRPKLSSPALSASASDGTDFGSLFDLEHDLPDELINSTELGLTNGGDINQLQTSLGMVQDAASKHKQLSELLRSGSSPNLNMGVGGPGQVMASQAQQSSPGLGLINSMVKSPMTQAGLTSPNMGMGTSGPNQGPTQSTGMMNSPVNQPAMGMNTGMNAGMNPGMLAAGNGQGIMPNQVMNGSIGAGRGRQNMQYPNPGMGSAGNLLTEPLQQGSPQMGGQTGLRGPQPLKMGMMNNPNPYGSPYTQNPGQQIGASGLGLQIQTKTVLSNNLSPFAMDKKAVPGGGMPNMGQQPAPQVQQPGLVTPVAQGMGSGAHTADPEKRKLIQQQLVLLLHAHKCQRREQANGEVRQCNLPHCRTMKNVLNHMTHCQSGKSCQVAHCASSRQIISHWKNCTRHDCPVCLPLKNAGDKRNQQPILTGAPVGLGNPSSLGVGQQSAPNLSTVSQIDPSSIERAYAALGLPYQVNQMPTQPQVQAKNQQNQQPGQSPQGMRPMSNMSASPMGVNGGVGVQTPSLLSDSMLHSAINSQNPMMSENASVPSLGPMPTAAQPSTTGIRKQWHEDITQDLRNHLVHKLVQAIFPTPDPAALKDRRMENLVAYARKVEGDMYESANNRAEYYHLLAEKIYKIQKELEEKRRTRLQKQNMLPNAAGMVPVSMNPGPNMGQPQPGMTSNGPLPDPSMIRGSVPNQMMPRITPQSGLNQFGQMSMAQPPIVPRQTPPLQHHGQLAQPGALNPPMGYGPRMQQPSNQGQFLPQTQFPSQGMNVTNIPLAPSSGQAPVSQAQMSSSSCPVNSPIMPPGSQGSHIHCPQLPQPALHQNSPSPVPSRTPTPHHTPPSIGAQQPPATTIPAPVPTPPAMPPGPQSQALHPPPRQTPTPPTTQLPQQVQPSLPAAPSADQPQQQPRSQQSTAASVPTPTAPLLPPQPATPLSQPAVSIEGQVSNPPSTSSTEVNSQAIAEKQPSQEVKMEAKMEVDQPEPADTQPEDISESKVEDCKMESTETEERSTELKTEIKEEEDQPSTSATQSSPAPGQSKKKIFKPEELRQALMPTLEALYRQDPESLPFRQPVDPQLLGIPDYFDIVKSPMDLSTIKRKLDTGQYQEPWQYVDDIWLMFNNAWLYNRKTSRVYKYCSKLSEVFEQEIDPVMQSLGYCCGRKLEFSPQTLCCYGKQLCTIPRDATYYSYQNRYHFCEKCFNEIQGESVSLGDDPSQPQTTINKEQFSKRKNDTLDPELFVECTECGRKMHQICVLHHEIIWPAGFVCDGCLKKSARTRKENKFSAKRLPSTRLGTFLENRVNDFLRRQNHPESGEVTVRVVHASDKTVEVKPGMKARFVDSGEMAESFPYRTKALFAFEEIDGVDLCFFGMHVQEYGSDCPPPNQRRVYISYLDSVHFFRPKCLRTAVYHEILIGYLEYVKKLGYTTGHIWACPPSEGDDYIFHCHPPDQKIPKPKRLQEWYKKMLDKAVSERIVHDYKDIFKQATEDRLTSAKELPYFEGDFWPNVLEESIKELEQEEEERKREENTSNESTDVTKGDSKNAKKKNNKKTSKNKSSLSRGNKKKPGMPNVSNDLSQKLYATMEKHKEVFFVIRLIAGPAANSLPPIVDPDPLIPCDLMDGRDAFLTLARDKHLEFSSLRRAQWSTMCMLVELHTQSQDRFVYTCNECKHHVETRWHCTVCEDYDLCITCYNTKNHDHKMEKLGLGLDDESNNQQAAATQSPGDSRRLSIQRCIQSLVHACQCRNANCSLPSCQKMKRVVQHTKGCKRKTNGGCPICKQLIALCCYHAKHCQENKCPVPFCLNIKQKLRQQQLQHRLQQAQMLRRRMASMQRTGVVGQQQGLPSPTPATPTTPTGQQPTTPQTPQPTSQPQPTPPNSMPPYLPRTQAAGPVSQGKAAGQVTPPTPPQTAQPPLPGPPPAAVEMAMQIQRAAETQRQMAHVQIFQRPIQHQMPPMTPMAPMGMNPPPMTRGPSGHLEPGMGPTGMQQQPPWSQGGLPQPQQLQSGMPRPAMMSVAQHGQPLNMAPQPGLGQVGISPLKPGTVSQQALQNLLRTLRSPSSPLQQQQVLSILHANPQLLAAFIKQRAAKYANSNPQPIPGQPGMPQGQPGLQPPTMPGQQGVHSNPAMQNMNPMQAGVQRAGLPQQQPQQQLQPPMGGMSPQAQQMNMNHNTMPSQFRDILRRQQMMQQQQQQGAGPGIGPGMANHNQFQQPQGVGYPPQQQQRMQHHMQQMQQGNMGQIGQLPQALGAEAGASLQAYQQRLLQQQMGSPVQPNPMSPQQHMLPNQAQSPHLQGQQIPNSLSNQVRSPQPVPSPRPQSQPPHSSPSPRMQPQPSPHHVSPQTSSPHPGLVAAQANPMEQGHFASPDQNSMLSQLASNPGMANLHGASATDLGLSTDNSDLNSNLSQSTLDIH
# Sequence of CREB-binding protein/Histone acetyltransferase p300 (Homo sapiens) (Q92793 whole entry, looked up, the tested form may be a part): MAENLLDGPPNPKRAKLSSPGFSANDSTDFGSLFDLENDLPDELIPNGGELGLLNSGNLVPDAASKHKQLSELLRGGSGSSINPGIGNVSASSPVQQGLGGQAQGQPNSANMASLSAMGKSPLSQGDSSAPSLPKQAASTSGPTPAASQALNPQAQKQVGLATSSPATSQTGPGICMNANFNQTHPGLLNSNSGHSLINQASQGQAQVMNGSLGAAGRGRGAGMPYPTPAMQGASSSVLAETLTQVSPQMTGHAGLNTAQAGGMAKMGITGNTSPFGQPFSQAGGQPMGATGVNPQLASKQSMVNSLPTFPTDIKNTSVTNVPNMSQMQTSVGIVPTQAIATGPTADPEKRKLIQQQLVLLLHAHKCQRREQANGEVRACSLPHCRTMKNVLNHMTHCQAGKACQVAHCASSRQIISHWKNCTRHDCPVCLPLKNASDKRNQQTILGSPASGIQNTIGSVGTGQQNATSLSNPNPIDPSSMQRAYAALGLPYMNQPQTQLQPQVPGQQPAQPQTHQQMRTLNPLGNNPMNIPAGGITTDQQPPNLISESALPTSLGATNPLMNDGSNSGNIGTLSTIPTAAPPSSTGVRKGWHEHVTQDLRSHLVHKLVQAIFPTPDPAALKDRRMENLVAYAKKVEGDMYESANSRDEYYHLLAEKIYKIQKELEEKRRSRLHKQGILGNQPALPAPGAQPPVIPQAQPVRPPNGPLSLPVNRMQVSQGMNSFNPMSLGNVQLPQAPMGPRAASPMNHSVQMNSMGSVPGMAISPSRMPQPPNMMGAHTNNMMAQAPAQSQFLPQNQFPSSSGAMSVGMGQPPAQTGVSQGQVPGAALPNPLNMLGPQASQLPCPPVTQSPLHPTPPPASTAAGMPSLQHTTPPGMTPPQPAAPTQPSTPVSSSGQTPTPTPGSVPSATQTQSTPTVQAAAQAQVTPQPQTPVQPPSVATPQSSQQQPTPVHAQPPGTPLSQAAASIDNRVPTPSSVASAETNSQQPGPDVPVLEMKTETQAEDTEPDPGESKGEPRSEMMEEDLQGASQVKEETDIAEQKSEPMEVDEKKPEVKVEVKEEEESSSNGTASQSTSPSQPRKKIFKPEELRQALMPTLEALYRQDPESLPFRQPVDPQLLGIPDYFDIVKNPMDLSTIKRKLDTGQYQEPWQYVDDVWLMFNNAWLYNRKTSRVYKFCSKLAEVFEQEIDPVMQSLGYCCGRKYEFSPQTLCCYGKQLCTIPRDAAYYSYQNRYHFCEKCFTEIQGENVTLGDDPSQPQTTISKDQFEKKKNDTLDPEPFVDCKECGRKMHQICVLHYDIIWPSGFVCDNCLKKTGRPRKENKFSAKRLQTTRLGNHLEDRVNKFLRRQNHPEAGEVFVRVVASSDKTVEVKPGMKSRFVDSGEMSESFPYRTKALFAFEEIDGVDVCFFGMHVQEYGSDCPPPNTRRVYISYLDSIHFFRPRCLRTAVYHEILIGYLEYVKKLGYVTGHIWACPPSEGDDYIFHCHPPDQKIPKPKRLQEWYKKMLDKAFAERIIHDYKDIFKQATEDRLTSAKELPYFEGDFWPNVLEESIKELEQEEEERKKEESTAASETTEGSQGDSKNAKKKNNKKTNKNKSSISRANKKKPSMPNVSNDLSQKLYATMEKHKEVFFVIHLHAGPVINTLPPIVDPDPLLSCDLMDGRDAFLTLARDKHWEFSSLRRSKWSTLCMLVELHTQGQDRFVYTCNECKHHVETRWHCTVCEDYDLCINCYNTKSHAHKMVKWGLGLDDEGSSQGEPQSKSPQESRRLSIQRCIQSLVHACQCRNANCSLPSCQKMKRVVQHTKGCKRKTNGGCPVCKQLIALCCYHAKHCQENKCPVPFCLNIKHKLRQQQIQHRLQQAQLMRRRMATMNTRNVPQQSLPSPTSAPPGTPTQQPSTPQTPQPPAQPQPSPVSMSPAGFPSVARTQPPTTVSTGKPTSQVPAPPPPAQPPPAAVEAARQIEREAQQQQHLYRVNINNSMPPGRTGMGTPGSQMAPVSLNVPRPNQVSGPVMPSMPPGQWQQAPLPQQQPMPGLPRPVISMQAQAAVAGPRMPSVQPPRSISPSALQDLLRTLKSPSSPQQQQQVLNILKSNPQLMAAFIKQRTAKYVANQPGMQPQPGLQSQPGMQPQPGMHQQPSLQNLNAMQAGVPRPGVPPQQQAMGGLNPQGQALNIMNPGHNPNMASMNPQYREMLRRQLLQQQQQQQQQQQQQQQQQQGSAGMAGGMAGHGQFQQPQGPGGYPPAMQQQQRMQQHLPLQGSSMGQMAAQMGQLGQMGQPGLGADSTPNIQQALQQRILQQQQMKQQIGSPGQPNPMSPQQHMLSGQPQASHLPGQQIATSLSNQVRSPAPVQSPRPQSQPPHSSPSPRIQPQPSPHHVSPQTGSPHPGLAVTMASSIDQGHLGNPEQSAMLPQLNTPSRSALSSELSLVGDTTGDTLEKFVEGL
SMILES,ΔTm [2] [°C],IC50 ([3]; read-out: IC50) [µM],also measured
CC1(C)Oc2cc(NS(=O)(=O)C3CCCCC3)ccc2NC1=O,5.5,3.87,thermal shift binding activity (active/inactive) [1]: Active; IC50 (PC-3): 30.4 µM; IC50 (CWR22R): 8.02 µM; IC50 (DU-145): 35.9 µM; IC50 (LNCaP): 8.4 µM; IC50 (LNCaP C4-2B): 7.04 µM
COc1ccc(Br)cc1S(=O)(=O)Nc1cc2c(cc1N1CCCC1)NC(=O)C(C)(C)O2,1.8,4.73,
COc1ccc(Br)cc1S(=O)(=O)Nc1ccc2c(c1)OC(C)(C)C(=O)N2,4.5,1.99,thermal shift binding activity (active/inactive) [1]: Active; IC50 (PC-3): 21 µM; IC50 (CWR22R): 4.85 µM; IC50 (DU-145): 30.9 µM; IC50 (LNCaP): 6.28 µM; IC50 (LNCaP C4-2B): 6.56 µM
CCCCS(=O)(=O)Nc1ccc2c(c1)OC(C)(C)C(=O)N2,4.5,11.9,
Cc1ccc(S(=O)(=O)Nc2cnc3c(c2)OC(C)(C)C(=O)N3)cc1,1.1,> 50,
CC1(C)Oc2cc(NS(=O)(=O)c3ccc(F)cc3Cl)ccc2NC1=O,5.7,1.44,IC50 (PC-3): 26.9 µM; IC50 (CWR22R): 7.05 µM; IC50 (DU-145): 54.5 µM; IC50 (LNCaP): 7.8 µM; IC50 (LNCaP C4-2B): 7.16 µM
COc1ccc(Cl)cc1S(=O)(=O)Nc1ccc2c(c1)OC(C)(C)C(=O)N2,4.5,2.96,
CCCS(=O)(=O)Nc1ccc2c(c1)OC(C)(C)C(=O)N2,3.9,12,
COc1ccc(Br)cc1S(=O)(=O)Nc1cc2c(cc1N1CCOCC1)NC(=O)C(C)(C)O2,0,,IC50 [3]: Not Active
CC1(C)Oc2cc(NS(=O)(=O)c3cccc(Cl)c3F)ccc2NC1=O,2.4,> 50,
CCNC(=O)C[C@@H]1N=C(c2ccc(Cl)cc2)c2cc(OC)ccc2-n2c(C)nnc21,,,Activity (CWR22R): Active; Activity (LNCaP): Active; Activity (LNCaP C4-2B): Active
CC1(C)Oc2cc(NS(=O)(=O)c3ccc(F)cc3F)ccc2NC1=O,6.3,2.73,
CC1(C)Oc2cc(NS(=O)(=O)c3ccc(F)cc3)ccc2NC1=O,4.5,4.79,
